Results as given in ChEMBL document CHEMBL5625176, “Immunosuppressive effects of new thiophene-based KV1.3 inhibitors” (Eur J Med Chem, 2023).
Values after ≈ are worked out from the molar mass of the structure shown. Active and inactive are the calls of the source. The rule behind the calls is not given here.

Assays:
[1] = target: T1, Potassium voltage-gated channel subfamily A member 3 (Homo sapiens, UniProt P22001); assay: Inhibition of human Kv1.3 expressed in mouse LTK- cells by manual patch clamp electrophysiological recording; assay type: cell-based
T1 sequence (P22001 whole entry): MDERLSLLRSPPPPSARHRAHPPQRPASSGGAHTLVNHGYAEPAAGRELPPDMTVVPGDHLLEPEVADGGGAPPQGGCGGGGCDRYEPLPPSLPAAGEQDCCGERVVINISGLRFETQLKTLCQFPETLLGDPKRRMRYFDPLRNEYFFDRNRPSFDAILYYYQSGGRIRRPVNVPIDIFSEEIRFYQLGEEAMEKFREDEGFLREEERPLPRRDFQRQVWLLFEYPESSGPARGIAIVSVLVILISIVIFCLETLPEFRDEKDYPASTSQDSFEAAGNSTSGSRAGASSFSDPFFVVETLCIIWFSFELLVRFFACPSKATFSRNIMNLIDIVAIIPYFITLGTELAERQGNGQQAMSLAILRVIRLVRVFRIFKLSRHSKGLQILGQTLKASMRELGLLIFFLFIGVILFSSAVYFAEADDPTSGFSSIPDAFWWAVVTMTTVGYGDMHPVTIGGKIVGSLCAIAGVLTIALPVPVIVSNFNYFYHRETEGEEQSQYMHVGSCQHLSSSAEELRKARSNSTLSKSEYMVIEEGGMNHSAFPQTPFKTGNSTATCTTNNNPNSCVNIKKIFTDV
Method in brief: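 Mouse Ltk⁻ fibroblasts in DMEM/10% horse serum transiently transfected with hKv1.3 plasmid plus eGFP marker, and recorded 24 h later. Whole-cell patch clamp at 20–23 °C. Compounds diluted from DMSO stocks with final DMSO ≤0.1%, with 0.1% DMSO as vehicle control. Normalized current plotted against concentration and fitted with the Hill equation for IC50; mean ± SEM, n = cells.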

[2] = target: T1, Potassium voltage-gated channel subfamily A member 3; assay: Inhibition of human Kv1.3 expressed in Xenopus laevis Oocyte cells at 10 uM by manual patch clamp method relative to control; assay type: cell-based
Method in brief: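 Human Kv1.3 cRNA injected into defolliculated Xenopus oocytes. Two-electrode voltage clamp 1–4 days later at 18–22 °C in ND96 (pH 7.5). Currents evoked by 1 s depolarizations, with inhibition read at the 0 mV step. Compounds from DMSO stock at ≤0.5% DMSO, either single 10 μM or rising concentrations fitted with the Hill equation for IC50.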

[3] = target: T1, Potassium voltage-gated channel subfamily A member 3; assay: Inhibition of Kv1.3 (unknown origin) expressed in human PBMC derived PHA-activated T-lymphocyte cells assessed as reduction in total outward potassium current at 5 uM by patch clamp electrophysiology method; assay type: cell-based
Method in brief: (§1)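 Whole-cell recording on PBMC stimulated 5 days with PHA-L (240 ng/mL); about 90% of cells CD3⁺. Large cells chosen; cells with currents ≤500–600 pA discarded. Bath in mM: 130 NaCl, 5 KCl, 2 CaCl₂, 2 MgCl₂, 10 HEPES, 5 glucose, pH 7.4; pipette KF-based with 11 EGTA, pH 7.2. Leak-subtracted two-step outward K⁺ current. Single concentration 5 μM, or 0.05 nM–50 μM for curves; peak normalized to control.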

[4] = Aqueous solubility of compound; assay type: physicochemical; details: buffer
Method in brief: (§2)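 Supernatant diluted 1:2 or 1:10 in 0.1% TFA/MeCN 1:1 and quantified by reversed-phase UPLC at 290 nm against a 7-point calibration (1–100 μM). Mean of two independent experiments, in μM.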

[5] = target: T1, Potassium voltage-gated channel subfamily A member 3; assay: Inhibition of Kv1.3 (unknown origin) expressed in Xenopus laevis Oocyte cell membrane by Electrophysiology recording; assay type: cell membranes
[6] = target: hERG (KCNH2) (Homo sapiens, UniProt Q12809); assay: Inhibition of hERG overexpressed in HEK293 cells at 5 uM relative to control; assay type: toxicity, cell-based; details: HEK293 cells overexpressing hERG
hERG (KCNH2), sequence (Q12809 whole entry): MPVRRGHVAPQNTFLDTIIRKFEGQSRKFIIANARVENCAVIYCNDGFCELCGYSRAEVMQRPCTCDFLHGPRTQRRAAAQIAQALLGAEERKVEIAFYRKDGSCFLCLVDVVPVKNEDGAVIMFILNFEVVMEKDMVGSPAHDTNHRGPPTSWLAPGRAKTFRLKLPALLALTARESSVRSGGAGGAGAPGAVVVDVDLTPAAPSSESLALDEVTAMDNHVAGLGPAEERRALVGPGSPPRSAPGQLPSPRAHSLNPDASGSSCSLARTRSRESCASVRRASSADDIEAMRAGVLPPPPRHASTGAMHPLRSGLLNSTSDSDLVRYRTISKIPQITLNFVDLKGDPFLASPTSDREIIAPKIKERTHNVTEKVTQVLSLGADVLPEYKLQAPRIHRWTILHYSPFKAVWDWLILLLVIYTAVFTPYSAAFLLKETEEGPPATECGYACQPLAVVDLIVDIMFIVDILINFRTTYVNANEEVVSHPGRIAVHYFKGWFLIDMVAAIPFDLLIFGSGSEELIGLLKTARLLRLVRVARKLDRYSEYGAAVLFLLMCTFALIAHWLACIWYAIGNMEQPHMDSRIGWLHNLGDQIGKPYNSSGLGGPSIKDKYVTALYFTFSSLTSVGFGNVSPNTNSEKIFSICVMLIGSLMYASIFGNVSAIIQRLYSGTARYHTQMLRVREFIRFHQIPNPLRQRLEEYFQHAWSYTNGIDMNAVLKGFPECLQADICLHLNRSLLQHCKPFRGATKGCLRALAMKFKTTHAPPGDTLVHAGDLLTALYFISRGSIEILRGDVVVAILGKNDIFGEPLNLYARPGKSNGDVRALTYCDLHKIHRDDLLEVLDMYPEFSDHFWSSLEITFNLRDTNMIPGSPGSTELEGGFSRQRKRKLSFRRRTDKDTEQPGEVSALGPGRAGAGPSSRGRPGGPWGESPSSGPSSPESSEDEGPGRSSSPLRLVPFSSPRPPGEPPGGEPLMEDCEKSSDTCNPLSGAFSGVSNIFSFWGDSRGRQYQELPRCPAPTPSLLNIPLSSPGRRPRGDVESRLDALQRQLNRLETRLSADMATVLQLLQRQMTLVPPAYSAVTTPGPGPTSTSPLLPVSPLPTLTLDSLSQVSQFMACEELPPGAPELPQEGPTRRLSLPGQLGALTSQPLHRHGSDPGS

[7] = target: T1, Potassium voltage-gated channel subfamily A member 3; assay: Inhibition of Kv1.3 in human T-lymphocyte by electrophysiology recordings; assay type: cell-based; method in brief: as §1
[8] = target: T1, Potassium voltage-gated channel subfamily A member 3; assay: Inhibition of Kv1.3 (unknown origin) expressed in CHO cells incubated for 10 mins by 86Rb+ efflux assay; assay type: cell-based
[9] = tested on: T-cell; assay: Inhibition of anti-CD3 stimulated human T cell proliferation incubated for 15 to 30 mins in presence of IL-2 by 3H-thymidine uptake assay; assay type: functional, cell-based
[10] = Thermodynamic solubility of the compound at pH 7.4 incubated for 24 hrs under shaking condition by HPLC analysis; assay type: physicochemical; details: buffer, read-out: Therm_solubility; method in brief: as §2
[11] = tested on: T-cell line; assay: Cytotoxicity against human PBMC derived PHA-activated T-lymphocytes assessed as effect on total cell number at 30 uM incubated for 5 days by bright-field microscopic analysis; assay type: toxicity, cell-based; details: 120 h, time 5 day
Method in brief: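 Ficoll-purified PBMC at 1.5 × 10⁶ cells/mL in RPMI/10% heat-inactivated serum/2 mM L-glutamine, stimulated with PHA-L 240 ng/mL and exposed to compounds (30 μM) for 5 days. Cells then counted to give total cell number.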

[12] = target: T1, Potassium voltage-gated channel subfamily A member 3; assay: Inhibition of Kv1.3 (unknown origin) expressed in PBMC derived PHA-activated T-lymphocyte cells incubated for 5 days by manual patch clamp method; assay type: cell-based; method in brief: as §1
[13] = tested on: T-cell line; assay: Cytotoxicity against human PBMC derived PHA-activated T-lymphocytes assessed as effect on cell viability by trypan blue staining based analysis; assay type: toxicity; details: 30 µM
Method in brief: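 PBMC purified by Ficoll gradient with red-cell lysis, seeded at 1.5 × 10⁶ cells/mL in RPMI with 10% heat-inactivated serum and 2 mM L-glutamine. Activated with PHA-L 240 ng/mL alongside compounds at 30 μM. Viability of treated versus untreated cells judged by trypan blue staining.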

[14] = tested on: T-cell; assay: Inhibition of human PBMC derived PHA-activated T-lymphocytes activation assessed as inhibition of colony formation by measuring reduction in colony forming units at 30 uM incubated for 5 days by bright-field microscopic analysis; assay type: functional, cell-based; details: time 5.0 day
Method in brief: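 PBMC at 1.5 × 10⁶ cells/mL treated with compounds (30 μM) together with PHA-L (240 ng/mL) for 5 days in RPMI with 10% heat-inactivated bovine calf serum and 2 mM L-glutamine. After medium removal, wells imaged by bright-field microscopy at 2× and colonies (CFU) counted. Mean ± SD of 3 experiments.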

[15] = target: T1, Potassium voltage-gated channel subfamily A member 3; assay: Inhibition of Kv1.3 in human PBMC derived PHA-activated T-lymphocytes assessed as reduction in intracellular calcium level at 5 uM incubated for 2 hrs by Fluo-4 Ca2+ based flow cytometric analysis; assay type: cell-based; details: T-lymphocyte
Method in brief: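 PBMC activated 5 days with PHA, then given compounds at 5 μM for 2 h. Scraped and loaded with Fluo-4 (2 μM) plus anti-CD3-APC at 37 °C for 1 h, washed, and held 30 min at 37 °C with compound (5 μM) before flow cytometry. Fluo-4 MFI of the CD3⁺ gate, 3 replicates, normalized to untreated control; n = 4.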

[16] = tested on: T-cell; assay: Induction of cell cycle arrest at G0/G1 phase in human PBMC derived PHA-activated T-lymphocytes assessed as reduction S phase cells at 30 uM measured after 5 days by flow cytometric analysis; assay type: functional, cell-based; details: time 5.0 day
Method in brief: (§3)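 PHA-activated PBMC exposed to compounds (30 μM) for 5 days in RPMI/10% heat-inactivated calf serum/2 mM L-glutamine, scraped off and incubated 1 h at 4 °C in the dark. Cell cycle read by flow cytometry and scored as G0/G1 versus cycling (S+G2/M) percentage. Mean ± SD of 3 experiments; unpaired t-test against untreated cells.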

[17] = tested on: T-cell; assay: Induction of cell cycle arrest at G0/G1 phase in human PBMC derived PHA-activated T-lymphocytes assessed as reduction G2/M phase cells at 30 uM measured after 5 days by flow cytometric analysis; assay type: functional, cell-based; details: time 5.0 day; method in brief: as §3
[18] = target: T1, Potassium voltage-gated channel subfamily A member 3; assay: Inhibition of human Kv1.3 expressed in PHA-activated T-lymphocyte cells assessed as outward current at 1 uM incubated for 1 min by patch clamp electrophysiology method (reference value: 769.2 +/- 199.2 pA); assay type: cell-based
Method in brief: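 Human PBMCs isolated by Ficoll gradient with red-cell lysis, seeded at 1.5 × 10⁶ cells/mL in RPMI with 10% heat-inactivated serum and 2 mM L-glutamine, then stimulated 5 days with PHA-L 240 ng/mL. Whole-cell patch clamp used a bath of (mM) 130 NaCl, 5 KCl, 10 HEPES, pH 7.4 and a pipette of 140 KF, 11 EGTA, pH 7.2. Large cells were selected, and cells with currents ≤500–600 pA were discarded. Outward current was leak-subtracted and compared to control by paired t-test.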

[19] = Aqueous solubility of compound in DMEM; assay type: physicochemical

SMILES | inhibition [2] [%] | inhibition [3] | also measured
COCCCNC(=O)O[C@H]1CC[C@](CNC(=O)c2ccccc2OC)(c2cccs2)CC1 | 91.6 | Active | IC50 [1]: 850 nM
CNC(=O)O[C@H]1CC[C@](CNC(=O)c2ccccc2OC)(c2ccsc2)CC1 | 79.6 | Active | 
O=c1ccc2c(OCCCCOc3ccccc3)c3ccoc3cc2o1 |  |  | solubility [4]: < 1000 µg/mL
COc1ccc(F)cc1C(=O)NC[C@]1(c2cccs2)CC[C@@H](O)CC1 | 54.9 | Active | 
COc1ccccc1C(=O)NCC1(c2ccsc2)CCCC1 |  |  | IC50 [5]: 17400 nM
O=C(NC[C@]1(c2cccs2)CC[C@@H](O)CC1)c1ccoc1 | 0 | Active | inhibition at 5 µM [6]: 21%
COc1ccccc1C(=O)NC[C@]1(c2ccsc2)CC[C@H](N)CC1 | 6.46 | Active | 
COc1cc(C)ccc1C(=O)NCC1(c2cccs2)CCC(=O)CC1 | 85.6 | Active | 
COc1ccccc1C(=O)NCC1(c2ccccc2)CCC(=O)CC1 | 87.5 | Active | IC50 [7]: 310 nM; IC50 [8]: 260 nM; IC50 [9]: 1000 nM
COc1ccccc1C(=O)NC[C@]1(c2cccs2)CC[C@H](O)CC1 | 90.9 | Active | IC50 [1]: 250 nM
COc1ccccc1C(=O)NCC1(c2ccsc2)CCC(=O)CC1 | 97 | Active | solubility thermodynamic at 24 h [10]: 400 µM (≈ 137 µg/mL); IC50 [1]: 800 nM
CCCNC(=O)O[C@H]1CC[C@@](CNC(=O)c2ccccc2OC)(c2ccccc2)CC1 | 87.3 | Active | IC50 [9]: 340 nM
COc1ccc(C)cc1C(=O)NCC1(c2cccs2)CCC(=O)CC1 | 23.3 | Active | 
COc1ccccc1C(=O)NC[C@]1(c2ccsc2)CC[C@@H](O)CC1 | 78.5 | Active | 
COc1ccc(F)cc1C(=O)NCC1(c2cccs2)CCC(=O)CC1 | 39.1 | Active | 
COc1ccccc1C(=O)NCC1(c2cccs2)CCC(=O)CC1 | 95.1 | Active | solubility thermodynamic at 24 h [10]: 210 µM (≈ 72.1 µg/mL); IC50 [1]: 1130 nM

SMILES | inhibition [2] [%] | inhibition [3] | also measured
COc1ccccc1C(=O)NC[C@]1(c2ccsc2)CC[C@H](O)CC1 | 97.6 | Active | Activity [11]: Non-Toxic; solubility thermodynamic at 24 h [10]: 72 µM (≈ 24.9 µg/mL); inhibition at 5 µM [6]: 15%; IC50 [12]: 56.8 nM; IC50 [1]: 450 nM; Activity [13]: Non-Toxic; inhibition [14]: Active; inhibition [15]: inactive; Activity [16]: Active; Activity [17]: Active
CNC(=O)O[C@H]1CC[C@](CNC(=O)c2ccccc2OC)(c2cccs2)CC1 | 94.7 | Active | IC50 [1]: 180 nM
CNC(=O)O[C@H]1CC[C@@](CNC(=O)c2ccccc2OC)(c2cccs2)CC1 | 93.8 | Active | IC50 [1]: 470 nM
CCCNC(=O)O[C@H]1CC[C@](CNC(=O)c2ccccc2OC)(c2ccsc2)CC1 | 25.5 | Active | 
CCCNC(=O)O[C@H]1CC[C@](CNC(=O)c2ccccc2OC)(c2ccccc2)CC1 | 40.5 | Active | 
COc1ccccc1C(=O)NC[C@]1(c2cccs2)CC[C@@H](O)CC1 | 38.5 | Active | 
O=C1CCC(CNC(=O)c2ccoc2)(c2cccs2)CC1 | 55.3 | Active | 
Clc1ccccc1C(c1ccccc1)(c1ccccc1)n1cccn1 |  |  | Activity [18]: 173 pA
COc1ccc(F)cc1C(=O)NC[C@]1(c2cccs2)CC[C@H](O)CC1 | 66.4 | Active | 
COCCCNC(=O)O[C@H]1CC[C@](CNC(=O)c2ccccc2OC)(c2ccsc2)CC1 | 94.5 | Active | IC50 [1]: 670 nM
COc1ccccc1C(=O)NC[C@]1(c2ccsc2)CC[C@@H](N)CC1 | 0.65 | Active | 
C=CCNC(=O)O[C@H]1CC[C@@](CNC(=O)c2ccccc2OC)(c2ccsc2)CC1 | 36.2 | Active | IC50 [12]: 37.2 nM
CNC(=O)O[C@H]1CC[C@@](CNC(=O)c2ccccc2OC)(c2ccsc2)CC1 | 93 | Active | inhibition at 5 µM [6]: 19%; IC50 [1]: 170 nM
O=C(NC[C@]1(c2cccs2)CC[C@H](O)CC1)c1ccoc1 | 65.7 | Active | 
O=c1ccc2c(OCCCCOc3ccc(O)cc3)c3ccoc3cc2o1 |  |  | solubility [19]: 0.6 µM (≈ 0.22 µg/mL)
